The results in this text go back to ChEMBL document CHEMBL2331224 (J Med Chem, 2013).

Activity calls are given as the source filed them. The rule behind the calls is not given here.

Data set [1] relates to Mus musculus. The data set can be described thus: Toxicity against KKAy mouse assessed as plasma gammaGTP level at 10 mg/kg/day, po for 14 days (reference value: 5.8 +/- 0.6 IU). It counts as organism-based. Further details: route oral. As to conditions: in vivo, 336 h.
Data set [2] relates to Mus musculus. The data set can be described thus: Toxicity against KKAy mouse assessed as plasma AST level at 10 mg/kg/day, po for 14 days (reference value: 49.6 +/- 2.3 IU). In kind it is organism-based. As to conditions: in vivo, 336 h. Further details: route oral.
The subject of data set [3] is Mus musculus. The data set can be described thus: Antidiabetic activity in KKAy mouse assessed as reduction in water intake on day 3 to 12 at 10 mg/kg/day, po for 14 days relative to control. In kind it is functional, organism-based. The method in brief:
(§1)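 Male KK-A^y mice, housed singly after 6 weeks' acclimation and grouped by blood glucose. Oral 10 mg/kg/day or vehicle (1% ethanol/0.5% CMC in water, 10 mL/kg) for 14 days. Body weight, food and water intake were followed. Fed blood glucose was taken from the tail vein by the glucose oxidase method. n = 4−5, ANOVA.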

Data set [4] concerns Mus musculus. The data set can be described thus: Antidiabetic activity in KKAy mouse assessed as reduction in blood glucose level on day 4 to 12 at 10 mg/kg/day, po for 14 days. It counts as functional, organism-based. Put shortly:
as §1

In another data set the test system is Rattus norvegicus. Description: Toxicity in Sprague-Dawley rat assessed as change in weight of organs at 30 mg/kg, po for 28 days. In kind it is organism-based. As to conditions: in vivo, 672 h. Further details: dose 30 mg/kg, route oral. Put shortly:
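Male and female SD rats, four weeks old on arrival, two per cage. Oral 30 mg/kg/day or vehicle (1% ethanol/0.5% CMC in water, 5 mL/kg) for 28 days, body weight recorded daily. After overnight fasting and isoflurane anaesthesia, liver, brain, kidney, spleen and testis were weighed, and serum was collected (2000g, 10 min, 4 °C) for blood chemistry.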

Data set [5] has as its system Mus musculus. The data set can be described thus: Toxicity in ICR mouse assessed as increase in blood total cholesterol level at 30 mg/kg/day, po for 7 days. It counts as organism-based. On the set-up: route oral. The note with it: in vivo, 168 h. Put shortly: (§2)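 Male ICR mice, 6−7 weeks old, four per cage, grouped by body weight. Oral 30 mg/kg or vehicle (1% ethanol/0.5% CMC in water, 10 mL/kg) once daily for 7 days, body weight recorded daily. After overnight fasting, mice were weighed under ether, and liver was removed and weighed. Serum was analysed on a dry-chemistry analyser for TG, TCHO, ALP, CRE, BUN and other markers. n = 7−23, ANOVA.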

In data set [6] the target is T1, Retinoic acid receptor RXR-alpha (Homo sapiens) (UniProt P19793).
T1 sequence (whole entry): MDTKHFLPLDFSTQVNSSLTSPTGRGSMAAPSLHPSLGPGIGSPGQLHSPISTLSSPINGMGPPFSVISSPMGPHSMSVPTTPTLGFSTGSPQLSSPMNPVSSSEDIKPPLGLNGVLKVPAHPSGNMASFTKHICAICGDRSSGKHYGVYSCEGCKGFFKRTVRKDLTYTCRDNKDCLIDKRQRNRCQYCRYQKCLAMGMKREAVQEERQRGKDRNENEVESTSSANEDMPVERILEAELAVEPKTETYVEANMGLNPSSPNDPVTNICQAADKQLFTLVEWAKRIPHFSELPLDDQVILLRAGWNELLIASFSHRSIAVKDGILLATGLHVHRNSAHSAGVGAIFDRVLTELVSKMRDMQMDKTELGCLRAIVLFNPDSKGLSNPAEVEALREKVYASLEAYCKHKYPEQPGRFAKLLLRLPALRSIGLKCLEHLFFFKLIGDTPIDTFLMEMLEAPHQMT
The data set can be described thus: Partial agonist activity at human RXRalpha by luciferase reporter gene assay. Put shortly:
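COS-1 cells transfected with RXRα, luciferase reporter under RXR response element, and SEAP control; cells seeded ~2.0 × 10⁴/well with compound (DMSO below 1%), 18 h at 37 °C, 5% CO₂. Luciferase normalized to SEAP, expressed relative to 1 μM LGD1069 as 100%; EC₅₀ from full dose-response curves; triplicate, three experiments.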
Background: In a reporter assay the amount or activity of a reporter protein is the signal.

Data set [7] has as its target RXR alpha/PPAR gamma (Homo sapiens) (UniProt P37231+P19793). The data set can be described thus: Transactivation of PPARgamma/RXRalpha (unknown origin) by luciferase reporter gene assay relative to TIPP703. It counts as protein-complex assay. Put shortly:
(§3)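 Heterodimer reporter in COS-1 cells co-transfected with RXRα (0.5 μg), partner receptor (LXRα for line 2, PPARγ for line 3; 0.5 μg), partner response element-luciferase (4.0 μg), and SEAP. Compound (DMSO below 1%) with ~2.0 × 10⁴ cells/well, 18 h, 37 °C; luciferase normalized to SEAP; triplicate, three runs.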

Data set [8] concerns the target Retinoic acid receptor RXR-alpha/oxysterols receptor LXR-alpha (Homo sapiens) (UniProt P19793+Q13133). The data set can be described thus: Transactivation of LXRalpha/RXRalpha (unknown origin) by luciferase reporter gene assay relative to carba-T0901317. It counts as protein-complex assay. Put shortly:
as §3

Data set [9] concerns the target T2, Retinoic acid receptor gamma (Homo sapiens) (UniProt P13631).
T2 sequence (whole entry): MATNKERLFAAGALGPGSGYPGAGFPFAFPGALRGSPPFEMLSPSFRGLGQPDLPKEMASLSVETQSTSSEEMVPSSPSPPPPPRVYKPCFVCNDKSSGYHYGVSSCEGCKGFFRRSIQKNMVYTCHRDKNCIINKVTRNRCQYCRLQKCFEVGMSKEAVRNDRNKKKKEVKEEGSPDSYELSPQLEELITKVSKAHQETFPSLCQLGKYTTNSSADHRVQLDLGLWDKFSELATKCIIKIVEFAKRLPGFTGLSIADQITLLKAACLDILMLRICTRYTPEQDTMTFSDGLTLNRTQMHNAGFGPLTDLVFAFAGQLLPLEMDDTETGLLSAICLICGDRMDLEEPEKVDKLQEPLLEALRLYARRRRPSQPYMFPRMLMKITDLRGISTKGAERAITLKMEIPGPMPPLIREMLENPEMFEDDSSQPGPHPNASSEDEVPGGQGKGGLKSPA
Description: Transactivation of RARgamma (unknown origin) by luciferase reporter gene assay relative to All-trans retinoic acid.

In data set [10] the target is T1, Retinoic acid receptor RXR-alpha (Homo sapiens). Description: Partial agonist activity at RXRalpha (unknown origin) expressed in COS1 cells after 18 hrs by luciferase reporter gene assay relative to bexarotene. It counts as cell-based. The note with it: COS-1. Put shortly:
(§4)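 COS-1 cells in DMEM with 10% FBS at 37 °C, 5% CO2, transfected with RXRα, an RXR-response-element luciferase reporter and a SEAP background vector. Cells were seeded at about 2.0 × 10⁴ per well with compound (DMSO below 1%) for 18 h. Luciferase was normalized to SEAP and expressed relative to 1 μM reference RXR full agonist as 100%. EC50 came from full dose-response curves. Triplicates, at least three experiments.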

For data set [11], the target named is T3, Retinoic acid receptor RXR-alpha (Homo sapiens, UniProt P19793).
T3 sequence (P19793 whole entry): T1 sequence (whole entry)
Description: Partial agonist activity at RXRalpha (unknown origin) expressed in COS1 cells after 18 hrs by luciferase reporter gene assay. In kind it is cell-based, COS-1. The method in brief: as §4

The target of data set [12] is T1, Retinoic acid receptor RXR-alpha (Homo sapiens). The data set can be described thus: Transactivation of RXRalpha (unknown origin) expressed in COS1 cells at 1 uM after 18 hrs by luciferase reporter gene assay relative to bexarotene. It counts as cell-based. The note with it: COS-1. Put shortly:
as §4

Data set [13] has as its system Mus musculus. The data set can be described thus: Toxicity in ICR mouse assessed as development of hepatomegaly at 30 mg/kg/day, po for 7 days. In kind it is organism-based. On the set-up: route oral. As to conditions: in vivo, 168 h. The method in brief: as §2

Regarding `Cc1cc2c(cc1-n1c(C(F)(F)F)nc3cc(C(=O)O)ccc31)C(C)(C)CCC2(C)C`, the Activity with Mus musculus [1] is reported as 6.3 IU; with Mus musculus [2], 42.3 IU; in the data set on Rattus norvegicus it was “Non-toxic”; in the data set on Mus musculus [5], “Non-toxic”; in the data set on Mus musculus [13], “Toxic”. Besides, the outcome (in the data set on Mus musculus [3]; with Mus musculus [4]; in data set [6]; in data set [7]; in data set [8]; in data set [9]) was Active. In data set [10], the Emax (usually the maximal effect, on the per cent scale that the assay sets) was determined as 67%. For the same compound, the EC50 (in general, the concentration needed to bring the measured effect to its halfway point) in data set [11] came to 0.015 µM. Further, the Efficacy in data set [12] stood at 65%.
